SENP8 block-1: SENP8 protease inhibitors, primary screen, biochemical, luminescence. 1.2% of 330,000 active. inhibition, % at 10 µM. AID 2540, 2010. purified SENP8, Z-RLRGG-aminoluciferin cleavage; in the data active = inhibition above about 50%
SENP6 block: SENP6 protease inhibitors, primary screen, biochemical, luminescence, uHTS; Sentrin-specific protease 6 (Homo sapiens), Q9GZR1; Recombinant SENP6 catalytic domain, aminoluciferin luminescence; inhibition, % at 10 µM; 1.8% of 330,000 active;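 active = inhibition above about 50% at the single tested dose, limit read from the data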;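 note: plate controls were DMSO wells with enzyme for no effect and DMSO wells lacking enzyme for full effect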
Target sequence (Q9GZR1 628-1112 limits assumed): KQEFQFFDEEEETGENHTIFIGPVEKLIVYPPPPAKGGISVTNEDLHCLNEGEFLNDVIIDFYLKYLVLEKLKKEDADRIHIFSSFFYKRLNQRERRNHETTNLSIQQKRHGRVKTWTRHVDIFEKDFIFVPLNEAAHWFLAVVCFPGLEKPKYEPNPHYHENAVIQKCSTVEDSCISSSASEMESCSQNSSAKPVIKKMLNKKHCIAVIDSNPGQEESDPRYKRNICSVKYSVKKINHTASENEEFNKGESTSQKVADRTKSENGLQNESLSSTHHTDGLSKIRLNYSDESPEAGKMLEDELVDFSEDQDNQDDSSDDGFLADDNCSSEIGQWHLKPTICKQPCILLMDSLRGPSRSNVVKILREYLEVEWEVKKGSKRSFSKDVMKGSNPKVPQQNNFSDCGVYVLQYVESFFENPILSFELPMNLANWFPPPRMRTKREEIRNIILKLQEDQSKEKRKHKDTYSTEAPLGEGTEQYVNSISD
Platelet DG rel: inhibitors of platelet dense granule secretion, primary screen, cell-based, MLPCN, human platelets; human platelet-rich plasma, SFLLRN dense granule ATP release, luminescence; inhibition, %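 (compounds screened at 7.5 µM in platelet-rich plasma)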; 0.22% of 300,000 active; AID 1663, 2009;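 active = mean replicate score, as percent of positive control, at or above 50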
SENP1 inh: human SENP1 catalytic domain inhibitors, primary screen, biochemical, FRET, uHTS | Sentrin-specific protease 1 (Homo sapiens), Q9P0U3 | recombinant SENP1 catalytic domain, CyPet-SUMO1-YPet FRET cleavage | inhibition, % at 10 µM | 0.21% of 360,000 active | AID 624204, 2012;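 active = inhibition at least 30% at 10 µM, raw YFP signal under a set limit, fluorescence ratio 0.5 to 1.5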;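 note: 0% = enzyme with DMSO and 100% = no enzyme wells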
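Material – human SENP1 catalytic domain · Input – SENP1 enzyme, 20 pM final · Compound dosing – single concentration of 10 µM compound, 0.5% DMSO final · Timing – enzyme reaction for 50 min at room temperature, dark · Measured by – FRET fluorescence in CFP and YFP emission channels · Control set – no-enzyme wells low, DMSO-plus-enzyme wells high control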
SENP8 block-2: human SENP8 protease inhibitors, primary screen, biochemical, fluorescence, Nedd8 protein substrate, uHTS. inhibition, % at 20 µM. AID 602440, 2012. Sentrin-specific protease 8 (Homo sapiens), Q96LD8. recombinant SENP8. 0.64% of 360,000 active; in the data active = inhibition mostly above about 40%, no sharp cut-off; inactive = mostly below about 27%
SENP7 block: SENP7 protease inhibitors, primary screen, biochemical, luminescence, uHTS | inhibition, % at 5 µM | Sentrin-specific protease 7 (Homo sapiens), Q9BQF6 | 1.5% of 330,000 active | recombinant SENP7, Z-RLRGG-aminoluciferin luminescence, 40 min;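 active = inhibition above about 50% at the single test dose, limit read from the data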;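 note: plate controls were DMSO with enzyme for no effect and no enzyme buffer wells for full effect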
SENP8 conf: SENP8 protease inhibitors, retest, confirmation, biochemical, luminescence, single concentration; 40% of 6,200 active; Recombinant SENP8, Z-RLRGG-aminoluciferin luminescence, 60 min; inhibition, % at 12.5 µM; shares compounds with SENP7 block;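 active = mean inhibition across replicates above about 50%, limit read from the data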
SENP6 confirm: SENP6 protease inhibitors, confirmation, biochemical, luminescence, single concentration; inhibition, % at 12.5 µM; recombinant SENP6, Z-RLRGG-aminoluciferin luminescence; 58% of 6,200 active; shares compounds with SENP7 block
SENP7 conf: SENP7 protease inhibitors, retest, confirmation, biochemical, luminescence, single concentration; recombinant SENP7, Z-RLRGG-aminoluciferin luminescence, 40 min; shares compounds with SENP7 block; inhibition, % at 12.5 µM; AID 488917, 2010; 69% of 6,200 active
Casp3 SENP sel: caspase-3 protease inhibitors, confirmation, selectivity assay for SENP inhibitor project, biochemical, single concentration; 60% of 6,200 active; inhibition, % at 12.5 µM; AID 488918, 2010; purified caspase-3, Z-DEVD-aminoluciferin luminescence, 60 min; shares compounds with SENP7 block;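 active = mean inhibition above about 50%, limit read from the data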;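 note: plate controls were enzyme with DMSO for no effect and wells without caspase-3 for full effect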
Luc interf: counter-screen for SENP inhibitors: luminescence interference; shares compounds with SENP7 block; Pre-incubated SENP8/Z-RLRGG-aminoluciferin, luciferase luminescence interference; inhibition, % at 12.5 µM; 39% of 6,200 active; AID 488919;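 active = mean inhibition above about 50% when retested at one dose, limit read from the data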;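 note: plate controls were DMSO wells with completed reaction for no effect and substrate without enzyme for full effect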
* marks the source's active call; other numbers are inactive results; . = no result shown. A selection: hits, their analogues and other compounds. The true share with any hit is near 2.6%.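 Rule for the calls, unless noted: active = mean inhibition above about 50% in the one-dose retest (limit read from the data); inactive = the rest.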

SMILES	SENP8 block-1	SENP6 block	Platelet DG rel	SENP1 inh	SENP8 block-2	SENP7 block	SENP8 conf	SENP6 confirm	SENP7 conf	Casp3 SENP sel	Luc interf
CCOc1cc(/C=C2\C(=O)N(c3ccc(C(N)=O)cc3)N=C2C)ccc1OC(=O)c1cccs1	14	63*	25	14	66*	68*	18	33	3	3	5
COC(=O)c1ccc(/C=N\N2CCN(c3ccccc3)CC2)cc1	-3	-2	9	-1	14	-5	.	.	.	.	.
COC(=O)/C=c1/sc2nc3ccccc3n2c1=O	-20	-17	8	0	40	3	.	.	.	.	.
O=C1NC(c2cc(Cl)cc([N+](=O)[O-])c2O)Nc2ccccc21 (stereo not drawn)	69*	87*	-2	-19	18	17	9	25	15	27	33
Cc1ccc(C(=O)NCCCNC(=O)COc2ccc(Cl)cc2)cn1	6	-7	4	4	13	-1	.	.	.	.	.
Nc1c(Br)cc2oc(-c3ccccc3)nc2c1Br	-11	17	-3	-2	-75	16	.	.	.	.	.
Cc1ccc(N=Nc2ccc3ccccc3c2O)cc1	90*	46	2	6	16	100*	6	7	1	2	7
Cc1occc1C(=O)Nc1ccc2ccccc2c1	82*	-8	21	-4	-18	-5	7	96*	102*	92*	95*
CCC(CC)CN1C(N(C)C)=NC[C@@H]1CC(C)C	2	14	.	1	10	-2	.	.	.	.	.
CCc1ccc(NC(=O)c2cnn3ccccc23)cc1	89*	91*	17	0	-22	95*	93*	94*	101*	93*	94*
CN1CCSc2ccc(C(=O)Nc3ccc(Cl)cc3)cc21	-18	-28	1	-14	-424	5	.	.	.	.	.
CC(C(=O)NC1CCCC1)n1c(C2CC2)nc2ccccc21 (stereo not drawn)	.	.	.	2	17	.	.	.	.	.	.
CS(=O)(=O)N1CCN(c2ccccc2NC(=O)Nc2cccc(Cl)c2)CC1	-10	8	3	0	2	-4	.	.	.	.	.
c1ccc(CCn2c3ccccc3c3nnc(SCc4ccc5nonc5c4)nc32)cc1	-14	-2	9	0	0	-9	.	.	.	.	.
CC1NC(=O)c2cccnc2-n2c1nc1cc(F)c(F)cc1c2=O (stereo not drawn)	.	.	.	-1	0	.	.	.	.	.	.
COc1cccc(NC(=O)n2ncc3c(C)cccc32)c1	95*	99*	37	2	20	100*	100*	101*	103*	99*	98*
CCOC(=O)COc1ccc(-c2nnc(-c3ccccc3)o2)cc1	26	79*	10	1	-35	74*	49	49	68*	72*	14
COc1ccc(C(=O)O/N=C(\N)c2ccccn2)cc1	96*	97*	34	5	14	101*	99*	100*	104*	99*	97*
COc1ccc(/C=C/C(=O)c2ccoc2)cc1	-17	6	13	1	-12	-6	.	.	.	.	.
Cc1ccccc1OCc1nc2ccccc2n1C	79*	-5	-2	2	10	72*	45	80*	96*	86*	82*
COc1ccc(N/C=C\C(=O)c2ccc(C)cc2)cc1OC	-10	-1	3	-29	-18	-17	.	.	.	.	.
CCOc1cc(C=O)cc(N=Nc2cccc([N+](=O)[O-])c2)c1O	82*	83*	.	5	22	47	-6	45	22	48	-2
Cc1nn(-c2ccccc2)c(C)c1C(=O)N1CCN(S(=O)(=O)c2ccccc2)CC1	2	-22	.	2	12	2	.	.	.	.	.
COc1ccc(/C=N/Nc2ncccc2[N+](=O)[O-])c(OC)c1	97*	100*	79*	4	30	99*	99*	100*	104*	99*	19
O=C(O)CC(CC(=O)Nc1ccc(-n2ccc(C(F)(F)F)n2)cc1)c1ccccc1 (stereo not drawn)	5	1	-15	-1	5	3	.	.	.	.	.
SMILES	SENP8 block-1	SENP6 block	Platelet DG rel	SENP1 inh	SENP8 block-2	SENP7 block	SENP8 conf	SENP6 confirm	SENP7 conf	Casp3 SENP sel	Luc interf
COC(=O)c1ccc(CC(=O)c2nc3ccccc3s2)cc1	79*	92*	2	1	30	4	6	17	16	4	1
COc1ccccc1NC(=O)Nc1cccc(C(=O)O)c1	30	60*	1	3	-5	44	56*	52*	80*	77*	63*
Cc1ccc(O)c(C(=O)c2cc(C#N)c(=O)n(CC3CCCO3)c2)c1 (stereo not drawn)	-1	-18	-7	-8	-7	6	.	.	.	.	.
COc1ccc(NC(=O)C=C(C)C)cc1Cl	93*	94*	43	0	12	4	4	94*	100*	96*	94*
O=C(Nc1ccccc1)c1ccc(CSc2ccccn2)cc1	93*	97*	25	1	16	98*	87*	98*	103*	96*	7
Fc1ccc(NC(=S)Nc2cccc3ccccc23)cc1	44	65*	-2	-24	-496	22	-6	-6	-8	-5	-4
O=[N+]([O-])c1cccnc1NCCNc1ncc(C(F)(F)F)cc1Cl	36	67*	-7	-14	26	58*	60*	56*	83*	37	47
